# Bioassay records (PubChem BioAssay)
# An excerpt weighted towards active compounds, which were near 0.44% of everything screened.
# PglD DTNB – inhibitors of Campylobacter jejuni PglD acetyltransferase; purified PglD enzyme, DTNB colorimetric CoA detection; inhibition, % at 12.5 µM; actives 0.098% (n = 360,000); AID 602405; in the data active means inhibition above about 16%, passing the limit was not always enough
# ERp5 block – blocks human ERp5 reductase activity on insulin. Q15084. ERp5 insulin aggregation, absorbance 650 nm, 90 min. inhibition, % at 9.99 µM. actives 0.05% (n = 350,000);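 active means mean replicate inhibition above about 25%, with every replicate also reaching it, limit read from the data, passing the limit was not always enough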
# RAD54 inh – inhibitors of human RAD54 branch migration; inhibition, % at 10.4 µM; actives 0.14% (n = 360,000); AID 602329; RAD54 Holliday junction branch migration, FAM/BHQ fluorescence;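 active means mean normalized replicate activity at least 40 and at least half of replicates scoring 40 or more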;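 further: 0% = median of neutral control wells and 100% = median of positive control wells; inhibitors cause a drop in the FAM fluorescence signal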
# PDI turbidity – inhibitors of human protein disulfide isomerase; PDI insulin aggregation turbidity, A650, 90 min; P07237; inhibition, % at 10 µM; actives 0.052% (n = 350,000);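 active means mean inhibition across replicates of 30% or more, whatever share of single replicates reach that level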
# S100A4 MyoIIA – inhibitors of human S100A4 binding to myosin IIA peptide; AID 652163; actives 0.14% (n = 360,000); P26447; inhibition, % at 10.7 µM; S100A4/TAMRA-MyoIIA peptide fluorescence polarization;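 active means mean inhibition of at least 70% across replicates, with every replicate also reaching that level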
# Target sequence (P26447 whole entry, looked up): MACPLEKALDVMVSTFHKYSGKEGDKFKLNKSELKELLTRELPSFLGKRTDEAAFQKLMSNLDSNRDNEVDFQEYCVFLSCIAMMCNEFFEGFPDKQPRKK
#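 Material: S100A4 monomer protein | Medium: HEPES pH 7.2 with CaCl2, KCl, NaCl, DTT, Triton | Reagent: Labelled myosin peptide probe, 5 nM | Doses: One dose per compound | Times: 5 min incubation before reading | Benchmarks: Neutral control DMSO, positive control TFP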
# FN deposit inh – fibronectin deposition inhibition. inhibition, % at 12.6 µM. actives 0.086% (n = 350,000). AH1F fibroblasts, Alexa488-fibronectin deposition fluorescence, overnight;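 active means mean inhibition across replicates of 30% or more, regardless of how many single replicates reach that level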;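 further: positive control wells lacked labelled fibronectin entirely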
#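 material = AH1F fibroblast monolayer depositing Alexa488-labelled fibronectin into matrix | amount = 10000 AH1F cells/well | buffer or medium = DMEM plus 2% serum, read in PBS | incubation = 1 h cell adhesion before compound, then overnight fibronectin incubation | detection = fluorescence at 485 nm excitation, 525 nm emission | evaluation = percent inhibition as loss of matrix-bound fibronectin fluorescence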
# * hit, by the source's call; ? = inconclusive; / = no result given; ! = repeats disagree.
SMILES,PglD DTNB,ERp5 block,RAD54 inh,PDI turbidity,S100A4 MyoIIA,FN deposit inh
O=c1[nH]c(Nc2ccc(F)cc2)cc2ccccc12,32*,13,12,4,1,-1
O=C(NCc1cccnc1)Nc1cccc(NC(=O)NCc2cccnc2)c1,0,/,-2,6,/,12
CN1CCN(CCCNC(=O)c2cc3c(=O)n(C)c4ccccc4c3s2)CC1,-4,2,63*,/,-1,8
CCCN1CCCCC(NC(=O)c2c(F)cccc2F)C1=O (stereo unspecified),/,-5,/,/,107*,-1
O=C(NCC[C@@H]1CC[C@@H](NS(=O)(=O)Cc2ccccc2)[C@H](CO)O1)C1CCC1,6,-5,1,/,5,/
COc1ccc(S(=O)(=O)Nc2cccc3c2O[C@@H](CN(C)S(=O)(=O)c2c(C)noc2C)[C@H](C)CN([C@H](C)CO)C3=O)cc1,-5,-1,-10,/,0,/
O=C(C[C@H]1C[C@H]2c3cc(NC(=O)c4ccc5c(c4)OCO5)ccc3O[C@H]2[C@@H](CO)O1)NCc1ccc(Oc2ccccc2)cc1,1,-7,7,/,-7,25
CNC[C@@H]1Oc2ccc(NC(=O)Nc3cccc4ccccc34)cc2C(=O)N([C@H](C)CO)C[C@@H]1C,0,0,15,/,137*,/
COc1ccc(CN(C)C[C@@H]2Oc3ccc(NC(=O)NC4CCCCC4)cc3C(=O)N([C@H](C)CO)C[C@H]2C)cc1,1,2,40,/,-5,/
COc1ccc(NC(=O)N(C)C[C@H]2Oc3ccc(N(C)C)cc3C(=O)N([C@@H](C)CO)C[C@@H]2C)cc1,5,4,-3,/,103*,-4
N#Cc1nccnc1S(=O)(=O)c1cccs1,/,6,/,/,-4,40*
C[C@@H]1CN([C@@H](C)CO)C(=O)c2cccc(NC(=O)Nc3cccc4ccccc34)c2O[C@H]1CN(C)C(=O)Nc1ccccc1,6,2,-26,/,105*,/
CCN1CCN(C(c2ccccc2)c2nnnn2Cc2ccccc2)CC1 (stereo unspecified),3,/,-7,2,/,33*
CO[C@@H]1CN(C)C(=O)c2ccc(NC(=O)CC(F)(F)F)cc2OC[C@@H](C)N(C(=O)C2CC2)C[C@@H]1C,/,5,/,/,-12,-13
COCC(=O)Nc1ccc2c(c1)C(=O)N(C)C[C@H](OC)[C@H](C)CN(Cc1ccccc1)[C@@H](C)CO2,4,-5,3,/,-16,-19
O=C(O)c1cc(O)c2c(c1)[C@@H]([C@H]1c3cc(C(=O)O)cc(O)c3C(=O)c3c(O[C@@H]4O[C@H](CO)[C@@H](O)[C@H](O)[C@H]4O)cccc31)c1cccc(OC3O[C@H](CO)[C@@H](O)[C@H](O)[C@H]3O)c1C2=O (stereo partly specified),5,0,9,?,-2,-7
C[C@@H]1CN([C@@H](C)CO)C(=O)c2cccc(NC(=O)Nc3ccc(C(F)(F)F)cc3)c2O[C@@H]1CN(C)C(=O)Nc1cccc2ccccc12,0,4,-4,/,-1,36*
CCC(=O)N1CC2(C1)[C@H](c1ccccc1)[C@H](CO)N2C(=O)NC(C)C,/,5,/,/,3,/
CO[C@@H]1CN(C)C(=O)c2cc(NS(=O)(=O)CC(F)(F)F)ccc2OC[C@H](C)N(C(=O)NC(C)C)C[C@@H]1C,8,-1,5,/,44,-2
Cc1ccc(S(=O)(=O)N(C)C[C@@H]2Oc3c(NC(=O)C4CCCCC4)cccc3C(=O)N([C@H](C)CO)C[C@@H]2C)cc1,3,-3,4,/,109*,/
O=C(c1cc([N+](=O)[O-])ccc1N1CCOCC1)N1CCN(c2ccc([N+](=O)[O-])cc2)CC1,-4,-5,4,36*,-10,-10
O=C(/C=C/c1c(F)cccc1Cl)c1ccc(O)cc1,/,-1,/,79*,1,17
CCOC(=O)c1c(CN(C)C)n(C)c2c(O)c(N=NC(N)=O)c3ccc(Br)cc3c12,3,-1,58*,-7,-2,-11
